Tests used:
Rattus norvegicus = species: Rattus norvegicus; assay: Selectivity ratio of Ki for sigma 1 receptor in rat cortical membranes to Ki for rat VAChT; format: cell membranes; details: Membrane
[1] = biological target: Sigma non-opioid intracellular receptor 1 (Rattus norvegicus, UniProt Q9R0C9); assay: Displacement of (-)-[3H]pentazocine from sigma 1 receptor in rat cortical membranes after 120 mins; format: cell membranes, Membrane
In short: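 Radioligand displacement on rat cortical membrane homogenates with (−)-[3H]pentazocine (1070 GBq/mmol), in 50 mM TRIS–HCl pH 7.4 at room temperature. Each assay was run in triplicate at least three times, and IC50 was estimated by non-linear regression.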

[2] = Displacement of (-)-[3H]DTG from sigma 2 receptor in rat liver membranes after 120 mins; format: cell membranes, Membrane
[3] = biological target: T1, Vesicular acetylcholine transporter (Rattus norvegicus, UniProt Q62666); assay: Displacement of (-)-[3H]vesamicol from rat VAChT expressed in rat PC12 cells after 60 mins; format: cell-based, PC-12
T1 sequence (Q62666 whole entry): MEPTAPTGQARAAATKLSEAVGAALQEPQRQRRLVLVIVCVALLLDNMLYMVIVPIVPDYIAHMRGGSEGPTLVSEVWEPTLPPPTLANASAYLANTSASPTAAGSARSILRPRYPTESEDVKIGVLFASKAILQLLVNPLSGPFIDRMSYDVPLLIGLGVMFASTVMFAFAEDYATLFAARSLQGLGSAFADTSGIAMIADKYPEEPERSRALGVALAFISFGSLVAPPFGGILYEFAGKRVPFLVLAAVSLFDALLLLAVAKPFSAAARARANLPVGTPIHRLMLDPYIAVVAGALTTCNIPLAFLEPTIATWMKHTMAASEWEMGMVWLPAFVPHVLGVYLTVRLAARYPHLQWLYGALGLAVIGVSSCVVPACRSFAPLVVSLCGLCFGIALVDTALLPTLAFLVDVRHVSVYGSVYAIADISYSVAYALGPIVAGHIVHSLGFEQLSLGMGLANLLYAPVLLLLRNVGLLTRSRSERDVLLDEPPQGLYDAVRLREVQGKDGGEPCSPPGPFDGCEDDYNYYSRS
In short: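 Displacement of (−)-[3H]vesamicol was run on homogenates of PC12 cells stably transfected with rat VAChT. (−)-Vesamicol in excess defined non-specific binding, and bound ligand was collected by filtration on a cell harvester. Triplicates, at least three times; IC50 by computational non-linear regression.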

Chain of Sigma non-opioid intracellular receptor 1 (Q9R0C9 whole entry): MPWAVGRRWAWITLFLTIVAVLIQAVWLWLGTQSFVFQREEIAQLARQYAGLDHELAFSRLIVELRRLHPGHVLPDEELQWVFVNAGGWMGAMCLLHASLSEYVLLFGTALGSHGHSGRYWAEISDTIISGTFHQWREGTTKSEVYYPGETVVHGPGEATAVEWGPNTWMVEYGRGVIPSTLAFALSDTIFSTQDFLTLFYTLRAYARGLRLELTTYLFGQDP

For O[C@H]1Cc2cccc(F)c2C[C@@H]1N1CCC(c2ccccc2)CC1, which Ratio Ki (Rattus norvegicus) is on record?
Its Ratio Ki is 5.48.

What about the Ki [1] of the same molecule?
Its Ki is 38.1 nM.

What about the Ki [2] of the same molecule?
The Ki was 526 nM.

And the Ki [3]?
Its Ki is 6.95 nM.

What does the source list for Nc1cccc2c1CC(N1CCC(c3ccccc3)CC1)C(O)C2 (racemic)?
Ratio Ki (Rattus norvegicus): 16; Ki [1]: 652 nM; Ki [3]: 40.6 nM

Which results are given for O[C@@H]1Cc2cccc(F)c2C[C@H]1N1CCC(c2ccccc2)CC1?
Ratio Ki (Rattus norvegicus): 0.97; Ki [1]: 3.57 nM; Ki [2]: 252 nM; Ki [3]: 3.68 nM

For O[C@@H]1Cc2cccc(OCCF)c2C[C@H]1N1CCC(c2ccccc2)CC1, which Ratio Ki (Rattus norvegicus) is on record?
The Ratio Ki was 10.7.

What about the Ki [1] of the same molecule?
Its Ki is 209 nM.

And the Ki [3]?
Its Ki is 19.6 nM.

With O[C@@H]1Cc2cccc(I)c2C[C@H]1N1CCC(c2ccccc2)CC1 (racemic) as the molecule, how does the Ratio Ki (Rattus norvegicus) read?
Its Ratio Ki is 17.

And the Ki [1]?
The Ki was 266 nM.

And the Ki [3]?
The Ki was 15.8 nM.

Which Ratio Ki (Rattus norvegicus) does the source give for OC1Cc2cccc(F)c2CC1N1CCC(c2ccccc2)CC1 (racemic) here?
The Ratio Ki was 1.21.

What about the Ki [1] of the same molecule?
Its Ki is 13.2 nM.

What about the Ki [2] of the same molecule?
The Ki was 229 nM.

What about the Ki [3] of the same molecule?
Its Ki is 10.9 nM.

For O[C@H]1Cc2cccc(OCCF)c2C[C@@H]1N1CCC(c2ccccc2)CC1, which Ratio Ki (Rattus norvegicus) is on record?
The Ratio Ki was 4.7.

What about the Ki [1] of the same molecule?
Its Ki is 269 nM.

And the Ki [3]?
The Ki was 56.9 nM.

Source: ChEMBL document CHEMBL1268949, “3D QSAR study, synthesis, and in vitro evaluation of (+)-5-FBVM as potential PET radioligand for the vesicular acetylcholine transporter (VAChT)” (Bioorg Med Chem, 2010)
